Experimental data as given in ChEMBL document CHEMBL4480465, “Anti-inflammatory Mono- and Dimeric Sorbicillinoids from the Marine-Derived Fungus Trichoderma reesei 4670” (J Nat Prod, 2019).
Calls of active or inactive are those of the source. No cut-off for these calls is given here.

Key:
HeLa = assay: Cytotoxicity against human HeLa cells by MTT assay; format: functional, cell-based
MCF7 = assay: Cytotoxicity against human MCF7 cells by MTT assay; format: functional, cell-based
HepG2 = assay: Cytotoxicity against human HepG2 cells by MTT assay; format: functional, cell-based
RAW264.7 [1] = assay: Cytotoxicity against mouse RAW264.7 cells by MTT assay; format: cell-based
RAW264.7 [2] = assay: Antiinflammatory activity against mouse RAW264.7 cells assessed as inhibition of LPS-induced nitric oxide production measured after 24 hrs; format: functional, cell-based; details: RAW264.7, 24 h
In short: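 RAW264.7 cells seeded at 5 × 10^4 per well and grown 24 h, then given LPS (1 μg/mL) together with graded compound concentrations (DMSO stocks) for 24 h. NO in the medium was read with nitric oxide detection reagents I and II, measuring absorbance at 540 nm. IC50 came from normalized response–variable slope curve fits, mean of n = 3.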

SMILES | IC50 (RAW264.7 [2]) [µM] | Activity (HeLa) | Activity (MCF7) | Activity (HepG2) | IC50 (RAW264.7 [1]) [µM]
C/C=C/C=C/C(O)=C1\C(=O)C(C)=C(O)[C@@]2(C)O[C@@]3(O)[C@@](C)(O)CC4=C(O[C@H](/C=C/C)CC4=O)[C@@]3(C)[C@@H]12 | 32 | inactive | inactive | inactive | > 50
Cc1cc(C(=O)/C=C/C=C/CO)c(O)c(C)c1O | 6.8 | inactive | inactive | inactive | > 50
Cc1cc(C(=O)CCC(=O)O)c(O)c(C)c1O | > 50 | inactive | inactive | inactive | > 50
C/C=C/C=C/C(=O)c1c(O)c(C)cc(C)c1O | 3.3 | inactive | inactive | inactive | > 50
C/C=C/C=C/C(O)=C1/C(=O)C(C)=C(O)[C@@]2(C)O[C@@]3(O)[C@@](C)(O)CC(C(=O)CC/C=C/C)=C(O)[C@@]3(C)[C@@H]12 | 5.9 | inactive | inactive | inactive | > 50
Cc1cc2c(c(C)c1O)O[C@H](/C=C/CO)CC2=O | 8.5 | inactive | inactive | inactive | > 50
C/C=C/C=C/C(O)=C1\C[C@](C)(O)[C@]2(O)O[C@]3(C)C(O)=C(C)C(=O)/C(=C(O)/C=C/C=C/CO)[C@@H]3[C@]2(C)C1=O | 6.1 | inactive | inactive | inactive | > 50
C/C=C/CCC(=O)C1=C(O)[C@@]2(C)[C@H]3\C(=C(O)/C=C/C=C/CO)C(=O)C(C)=C(O)[C@@]3(C)O[C@@]2(O)[C@@](C)(O)C1 | 22 | inactive | inactive | inactive | > 50
C/C=C/C=C/C(O)=C1\C[C@](C)(O)[C@]2(O)O[C@]3(C)C(O)=C(C)C(=O)/C(=C(O)/C=C/C=C/C)[C@@H]3[C@]2(C)C1=O | 9.9 | inactive | inactive | inactive | > 50
C/C=C/C=C/C(O)=C1\C(=O)C(C)=C(O)[C@@]2(C)O[C@@]3(O)[C@@](C)(O)CC4=C(O[C@@H](/C=C/C)CC4=O)[C@@]3(C)[C@@H]12 | 22 | inactive | inactive | inactive | > 50
COc1ccc2c(c1)c(CC(=O)O)c(C)n2C(=O)c1ccc(Cl)cc1 [INDOMETHACIN] | 41 | – | – | – | > 50
Cc1c(O)c(O)cc(C(=O)CC/C=C/CO)c1O | 6.1 | inactive | inactive | inactive | > 50
CC1=C(O)[C@@]2(C)O[C@@]3(O)[C@@](C)(O)CC(C(=O)CC/C=C/CO)=C(O)[C@@]3(C)[C@H]2\C(=C(O)/C=C/C=C/CO)C1=O | 24 | inactive | inactive | inactive | > 50
Cc1cc2c(c(C)c1O)O[C@H](CCCO)CC2=O | 38 | inactive | inactive | inactive | > 50
CC1=C(O)[C@@]2(C)O[C@@]3(O)[C@@](C)(O)C\C(=C(O)/C=C/C=C/CO)C(=O)[C@@]3(C)[C@H]2\C(=C(O)/C=C/C=C/CO)C1=O | > 50 | inactive | inactive | inactive | > 50
Cc1c(O)ccc(C(=O)C[C@@H]2CC[C@H]([C@H](C)O)O2)c1O | > 50 | inactive | inactive | inactive | > 50
C/C=C/C=C/C(O)=C1/C(=O)[C@]2(C)C(=O)[C@@](C)(O)[C@H]1[C@@H]1CC(=O)N(C)[C@@H]12 | > 50 | inactive | inactive | inactive | > 50

The next lines start with results.

IC50 (RAW264.7 [2]) [µM] | SMILES | Activity (HeLa) | Activity (MCF7) | Activity (HepG2) | IC50 (RAW264.7 [1]) [µM]
12 | C/C=C/[C@@H](O)CC(=O)c1cc(C)c(O)cc1O | inactive | inactive | inactive | > 50
13 | C/C=C/CCCc1cc(C)c(O)cc1O | inactive | inactive | inactive | > 50
14 | C/C=C/CCC(=O)c1cc(C)c(O)cc1O [SOHIRNONE A] | inactive | inactive | inactive | > 50
> 50 | Cc1cc(C(=O)CCC(=O)O)c(O)cc1O | inactive | inactive | inactive | > 50
> 50 | Cc1cc(C(=O)CC/C=C/C(=O)O)c(O)cc1O | inactive | inactive | inactive | > 50
0.94 | Cc1cc(C(=O)CC/C=C/CO)c(O)cc1O | inactive | inactive | inactive | > 50
2.9 | Cc1cc(C(=O)CC/C=C/CO)c(O)c(C)c1O | inactive | inactive | inactive | > 50
> 50 | Cc1cc(C(=O)CCCCCO)c(O)cc1O | inactive | inactive | inactive | > 50
